Test results as given in ChEMBL document CHEMBL5705894, “SB1518, a novel macrocyclic pyrimidine-based JAK2 inhibitor for the treatment of myeloid and lymphoid malignancies” (Leukemia, 2011).
Calls of active or inactive are those of the source. The rule behind the calls is not given here.

Tests used:
[1] = system: Tyrosine-protein kinase JAK2 (Mus musculus), Q62120 [V617F]; test: Inhibition of JAK2 V617F mutant expressed in mouse BaF3 cells assessed as reduction of STAT5 phosphorylation at Y694 by Western blotting analysis; type: cell-based
[2] = biological target: Tyrosine-protein kinase JAK2 (Homo sapiens) (UniProt O60674); settings: HEK-293T, dose 8-1000 nM, time 3.0 hrs
A549 = test: Antiproliferative activity against human A549 cells assessed as inhibition of cell viability incubated for 48 hrs by CellTiterGlo assay; type: functional, cell-based; settings: A549, 48 h
In short: (§1)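 Cells seeded at 30–50% confluency in 96-well plates, then treated the next day in triplicate at up to 10 μM for 48 h. Viability read by CellTiter-Glo luminescence. IC50 taken from fitted dose–response curves.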

[3] = system: Tyrosine-protein kinase JAK2 (Homo sapiens), O60674 [V617F]; settings: SET2, dose 8-1000 nM, time 3.0 hrs
Karpas-1106P [4] = test: Induction of cell cycle arrest in human KARPAS-1106P cells expressing JAK2 assessed as accumulation of cells at G0/1 phase incubated for 24 hrs by PI staining based flow cytometry; type: functional
In short: (§2)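 Cells were fixed in 70% ice-cold ethanol and stained with propidium iodide, then analysed by flow cytometry for cell-cycle distribution.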

U-266 = test: Antiproliferative activity against human U-266 cells assessed as inhibition of cell viability incubated for 48 hrs by CellTiterGlo assay; type: functional, cell-based; settings: U-266, 48 h; in short: as §1
SNU-387 = test: Antiproliferative activity against human SNU-387 cells assessed as inhibition of cell viability incubated for 48 hrs by CellTiterGlo assay; type: functional, cell-based; settings: SNU-387, 48 h; in short: as §1
MV4-11 = test: Antiproliferative activity against human MV4-11 cells harboring FLT3-ITD mutant assessed as inhibition of cell viability incubated for 48 hrs by CellTiterGlo assay; type: functional, cell-based; settings: MV4-11, 48 h; in short: as §1
NCI-H322M = test: Antiproliferative activity against human NCI-H322M cells assessed as inhibition of cell viability incubated for 48 hrs by CellTiterGlo assay; type: functional, cell-based; in short: as §1
PC-3 = test: Antiproliferative activity against human PC-3 cells assessed as inhibition of cell viability incubated for 48 hrs by CellTiterGlo assay; type: functional, cell-based; settings: PC-3, 48 h; in short: as §1
[5] = biological target: Tyrosine-protein kinase JAK2 (Homo sapiens) (UniProt O60674); settings: KARPAS-1106P, dose 8-1000 nM, time 3.0 hrs
COLO 205 = test: Antiproliferative activity against human COLO 205 cells assessed as inhibition of cell viability incubated for 48 hrs by CellTiterGlo assay; type: functional, cell-based; settings: COLO 205, 48 h; in short: as §1
Karpas-1106P [6] = test: Induction of apoptosis in human KARPAS-1106P cells assessed as activation of caspase-3/7 incubated for 16 hrs; type: functional, cell-based
In short: (§3)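 SET-2 and Karpas 1106P cells were exposed to graded drug concentrations for 16 h. Apoptosis was read as caspase-3/7 activation.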

Mus musculus = test: In vivo inhibition of JAK2 V617F mutant in SCID Beige mouse xenografted with human SET2 cells assessed as increased JAK2 phosphorylation at Y1007/8 by immunoblotting analysis; type: functional, organism-based; settings: dose 75-150 mg/kg, route po
In short: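 Subcutaneous SET-2 tumors in SCID beige mice. Single oral doses of 75 or 150 mg/kg were given at about 300 mm3 tumor size; in the chronic arm, dosing ran for 18 days. Tumors were collected 3 h post-dose, lysed, and immunoblotted for pJAK2 (Y1007/8) and pSTAT5.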

Karpas-1106P [7] = test: Induction of cell cycle arrest in human KARPAS-1106P cells expressing JAK2 assessed as decrease in accumulation of cells at S phase incubated for 24 hrs by PI staining based flow cytometry; type: functional; in short: as §2
[8] = In vivo inhibition of JAK2 V617F mutant in athymic BALB/c nude mouse xenografted with mouse BaF3 cells administered for 24 hrs; type: functional
[9] = system: Tyrosine-protein kinase JAK2 (Homo sapiens), O60674 [V617F]; settings: HEL 92.1.7, dose 1000.0 nM, time 4-24 hrs
[10] = system: Tyrosine-protein kinase JAK2 (Mus musculus), Q62120 [V617F]; test: Inhibition of JAK2 V617F mutant expressed in mouse BaF3 cells assessed as decreased total tyrosine phosphorylation at 1000 nM incubated for 3 hrs by Western blotting analysis; type: cell-based
Jurkat E6.1 = test: Antiproliferative activity against human Jurkat E6.1 cells assessed as inhibition of cell viability incubated for 48 hrs by CellTiterGlo assay; type: functional, cell-based; settings: Jurkat E6.1, 48 h; in short: as §1
[11] = system: Tyrosine-protein kinase JAK2 (Homo sapiens), O60674 [V617F]; settings: SET2, dose 8-1000 nM, time 3.0 hrs; remark: listed apart in the source
T47D = test: Antiproliferative activity against human T47D cells assessed as inhibition of cell viability incubated for 48 hrs by CellTiterGlo assay; type: functional, cell-based
In short: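 Cells from ATCC, grown per supplier guidance, were seeded at 30–50% confluency and dosed the next day in triplicate at concentrations up to 10 μM for 48 h. Viability was read by luminescent ATP (CellTiter-Glo), and IC50 was fitted from dose–response curves.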

SET-2 [12] = test: Induction of apoptosis in human SET2 cells assessed as activation of caspase-3/7 incubated for 16 hrs; type: functional, cell-based; in short: as §3
HCT-116 = test: Antiproliferative activity against human HCT-116 cells assessed as inhibition of cell viability incubated for 48 hrs by CellTiterGlo assay; type: functional, cell-based; settings: HCT-116, 48 h; in short: as §1
[13] = system: Tyrosine-protein kinase JAK2 (Homo sapiens), O60674 [V617F]; settings: HEL 92.1.7, dose 8-1000 nM, time 3.0 hrs
[14] = biological target: Tyrosine-protein kinase JAK2 (Homo sapiens) (UniProt O60674); settings: Jurkat, dose 8-1000 nM, time 3.0 hrs
[15] = biological target: Tyrosine-protein kinase JAK2 (Homo sapiens) (UniProt O60674); settings: HEK-293T, dose 8-1000 nM, time 3.0 hrs; remark: listed apart in the source
SET-2 [16] = test: Anti-tumor activity against human SET2 cells xenografted in SCID Beige mouse assessed as tumor growth inhibition at 150 mg/kg, po administered for 18 days and measured twice a week relative to control; type: functional; settings: SET-2, 432 h, time 18 day, read-out: TGI
In short: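 SCID beige mice received 5 × 10^6 SET-2 cells subcutaneously in the right flank, in serum-free medium mixed 1:1 with Matrigel. Dosing began when tumors averaged about 280 mm3 (day 31). Oral gavage at 10 ml/kg for 18 consecutive days, 12 mice per group. Caliper volume = (w² × l)/2. Animals were killed 3 h after the final dose.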

[17] = system: KATO III stomach cancer cell line; test: Antiproliferative activity against human KATO III stomach cancer cell line assessed as inhibition of cell viability incubated for 48 hrs by CellTiterGlo assay; type: functional, cell-based; in short: as §1
[18] = biological target: Tyrosine-protein kinase JAK2 (Homo sapiens) (UniProt O60674); settings: HEK-293T, dose 8-1000 nM, time 3.0 hrs; remark: listed apart in the source

Chain of Tyrosine-protein kinase JAK2 (Homo sapiens) (O60674 whole entry): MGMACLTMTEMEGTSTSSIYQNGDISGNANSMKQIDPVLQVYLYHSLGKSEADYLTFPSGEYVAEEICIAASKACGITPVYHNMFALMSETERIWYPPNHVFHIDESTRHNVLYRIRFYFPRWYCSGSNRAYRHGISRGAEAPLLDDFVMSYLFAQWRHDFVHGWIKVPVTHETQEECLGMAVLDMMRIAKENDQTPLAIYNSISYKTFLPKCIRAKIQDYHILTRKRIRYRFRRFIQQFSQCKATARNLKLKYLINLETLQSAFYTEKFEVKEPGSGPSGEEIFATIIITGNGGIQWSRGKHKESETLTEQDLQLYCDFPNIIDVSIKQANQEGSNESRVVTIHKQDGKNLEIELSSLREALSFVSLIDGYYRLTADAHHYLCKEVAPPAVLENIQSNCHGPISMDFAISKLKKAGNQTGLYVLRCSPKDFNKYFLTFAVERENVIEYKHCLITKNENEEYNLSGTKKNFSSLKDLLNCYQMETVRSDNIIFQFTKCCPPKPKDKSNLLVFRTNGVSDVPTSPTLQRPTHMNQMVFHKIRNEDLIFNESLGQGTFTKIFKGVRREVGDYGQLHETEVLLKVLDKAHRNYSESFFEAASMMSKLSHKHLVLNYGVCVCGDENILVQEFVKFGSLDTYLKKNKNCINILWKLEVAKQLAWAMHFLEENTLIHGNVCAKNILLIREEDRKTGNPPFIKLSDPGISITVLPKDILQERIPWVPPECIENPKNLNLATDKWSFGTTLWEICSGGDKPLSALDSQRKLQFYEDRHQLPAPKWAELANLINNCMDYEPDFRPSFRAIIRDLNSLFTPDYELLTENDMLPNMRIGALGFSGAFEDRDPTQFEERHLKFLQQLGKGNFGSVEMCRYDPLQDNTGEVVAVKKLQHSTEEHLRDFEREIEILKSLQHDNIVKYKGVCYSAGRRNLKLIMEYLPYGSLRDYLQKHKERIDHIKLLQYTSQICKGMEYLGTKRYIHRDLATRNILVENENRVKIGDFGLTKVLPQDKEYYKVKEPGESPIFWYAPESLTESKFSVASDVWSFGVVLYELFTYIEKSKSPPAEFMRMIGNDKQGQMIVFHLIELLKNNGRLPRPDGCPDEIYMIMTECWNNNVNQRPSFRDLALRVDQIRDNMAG
Chain of Tyrosine-protein kinase JAK2 (Homo sapiens), O60674 [V617F] (O60674 whole entry V617F): as the sequence (O60674 whole entry) above, with V617F counted along it
Chain of Tyrosine-protein kinase JAK2 (Mus musculus), Q62120 [V617F] (Q62120 as listed by the source): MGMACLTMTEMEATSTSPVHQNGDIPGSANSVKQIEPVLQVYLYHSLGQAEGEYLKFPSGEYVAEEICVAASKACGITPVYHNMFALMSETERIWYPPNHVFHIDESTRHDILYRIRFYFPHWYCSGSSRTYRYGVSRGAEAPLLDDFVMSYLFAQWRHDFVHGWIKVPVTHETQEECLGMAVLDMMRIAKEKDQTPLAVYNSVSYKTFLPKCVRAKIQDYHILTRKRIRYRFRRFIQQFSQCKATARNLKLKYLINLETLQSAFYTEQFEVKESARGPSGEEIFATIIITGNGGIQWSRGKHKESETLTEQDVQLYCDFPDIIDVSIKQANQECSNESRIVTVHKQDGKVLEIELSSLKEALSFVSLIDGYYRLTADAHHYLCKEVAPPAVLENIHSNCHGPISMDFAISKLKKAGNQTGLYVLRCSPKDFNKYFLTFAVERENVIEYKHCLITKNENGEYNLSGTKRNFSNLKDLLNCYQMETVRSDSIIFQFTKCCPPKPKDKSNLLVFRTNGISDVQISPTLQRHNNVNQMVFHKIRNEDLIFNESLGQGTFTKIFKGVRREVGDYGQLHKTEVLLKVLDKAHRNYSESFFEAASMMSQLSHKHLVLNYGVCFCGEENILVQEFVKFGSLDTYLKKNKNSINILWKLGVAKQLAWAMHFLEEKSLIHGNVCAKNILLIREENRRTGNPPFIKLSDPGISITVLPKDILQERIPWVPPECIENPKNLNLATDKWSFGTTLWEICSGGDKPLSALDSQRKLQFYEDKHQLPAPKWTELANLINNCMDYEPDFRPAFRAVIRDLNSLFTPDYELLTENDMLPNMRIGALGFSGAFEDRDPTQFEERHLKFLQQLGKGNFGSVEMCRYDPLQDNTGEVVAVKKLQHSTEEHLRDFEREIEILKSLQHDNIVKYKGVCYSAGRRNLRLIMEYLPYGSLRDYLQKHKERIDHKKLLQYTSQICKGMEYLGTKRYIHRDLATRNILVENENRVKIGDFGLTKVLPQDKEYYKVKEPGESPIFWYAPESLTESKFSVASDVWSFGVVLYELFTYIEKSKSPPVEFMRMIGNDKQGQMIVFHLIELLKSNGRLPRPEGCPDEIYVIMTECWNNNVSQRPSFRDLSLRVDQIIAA

Structure (SMILES): C1=N/C2=N/c3ccc(OCCN4CCCC4)c(c3)COC/C=C/COCc3cccc(c3)C(=C1)N2 [PACRITINIB]
- inhibition [1]: Active
- inhibition [2]: Dose-Dependent Effect
- IC50 (A549): 2550 nM
- inhibition [3]: Active
- Activity (Karpas-1106P [4]): Dose-Dependent Effect
- IC50 (U-266): 1350 nM
- IC50 (SNU-387): 2030 nM
- IC50 (MV4-11): 47 nM
- IC50 (NCI-H322M): 2180 nM
- IC50 (PC-3): 770 nM
- inhibition [5]: Active
- IC50 (COLO 205): 2620 nM
- Activity (Karpas-1106P [6]): Dose-Dependent Effect
- EC50 (Karpas-1106P [6]): 1120 nM
- Activity (Mus musculus): Dose-Dependent Effect
- Activity (Karpas-1106P [7]): Dose-Dependent Effect
- FIC50 [8]: 0.019 µM
- inhibition [9]: Tde
- inhibition [10]: Active
- IC50 (Jurkat E6.1): 839 nM
- inhibition [11]: Dose-Dependent Effect
- IC50 (T47D): 1280 nM
- Activity (SET-2 [12]): Dose-Dependent Effect
- EC50 (SET-2 [12]; SET-2, 16 h): 571 nM
- IC50 (HCT-116): 1690 nM
- inhibition [13]: Dose-Dependent Effect
- inhibition [14]: Active
- inhibition [15]: Dose-Dependent Effect
- inhibition in vivo at 150 mg/kg (SET-2 [16]): 61%
- IC50 [17]: 2060 nM
- inhibition [18]: Dose-Dependent Effect
